Source: ChEMBL document CHEMBL1148547, “The structure-activity relationships of mansonone F, a potent anti-MRSA sesquiterpenoid quinone: SAR studies on the C6 and C9 analogs” (2006)
Converted amounts (≈) assume the structure as drawn.

Tests used:
Assay type in all cases: functional
Staphylococcus aureus [1] = assay: Antibacterial activity against methicillin-resistant Staphylococcus aureus
Outline: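 Agar dilution MIC on Mueller–Hinton agar, run per the NCCLS procedure. Test organisms were clinical isolates collected from Seoul hospitals between 1997 and 1999 and stored at -70 °C until use.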

Micrococcus luteus [2] = assay: Antibacterial activity against Micrococcus luteus ATCC 10240
Outline: (§1)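 MIC by agar dilution on Mueller–Hinton agar, following the NCCLS procedure.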

Staphylococcus aureus [3] = assay: Antibacterial activity against Staphylococcus aureus ATCC 6538P; outline: as §1
Bacillus cereus = assay: Antibacterial activity against Bacillus cereus ATCC 27348; outline: as §1
[4] = test system: Staphylococcus epidermidis; assay: Antibacterial activity against Staphylococcus epidermidis ATCC 12228; outline: as §1
Staphylococcus aureus [5] = assay: Antibacterial activity against Staphylococcus aureus ATCC 29213; outline: as §1
Staphylococcus aureus [6] = assay: Antibacterial activity against Staphylococcus aureus ATCC 25923; outline: as §1
Micrococcus luteus [7] = assay: Antibacterial activity against Micrococcus luteus ATCC 9341; outline: as §1
Klebsiella pneumoniae = assay: Antibacterial activity against Klebsiella pneumoniae ATCC 10031; outline: as §1
Staphylococcus aureus [8] = assay: Antibacterial activity against Staphylococcus aureus; outline: as §1
Bacillus subtilis = assay: Antibacterial activity against Bacillus subtilis ATCC 6633; outline: as §1

CC(=O)C1=C2OC=C(C)c3ccc(C)c(c32)C(=O)C1=O was tested, and the MIC50 (Staphylococcus aureus [1]) was 16 µg/mL (≈ 59.6 µM) and the MIC90 (Staphylococcus aureus [1]) was 32 µg/mL (≈ 119 µM).

Work on COC(=O)c1ccc2c3c1C(=O)C(=O)C(C)=C3OC=C2C yielded an MIC50 (Staphylococcus aureus [1]) of 16 µg/mL (≈ 56.3 µM) and an MIC90 (Staphylococcus aureus [1]) of 16 µg/mL (≈ 56.3 µM).

With CC1=COC2=C(C)C(=O)C(=O)c3c(C)ccc1c32 [MANSONONE F] the MIC50 (Staphylococcus aureus [1]) was 2 µg/mL (≈ 8.32 µM), the MIC90 (Staphylococcus aureus [1]) was 4 µg/mL (≈ 16.6 µM) and the MIC (Micrococcus luteus [2]) was 1 µg/mL (≈ 4.16 µM). The MIC (Staphylococcus aureus [3]) was 4 µg/mL (≈ 16.6 µM), the MIC (Bacillus cereus) was 4 µg/mL (≈ 16.6 µM) and the MIC [4] was 0.5 µg/mL (≈ 2.08 µM). The MIC (Staphylococcus aureus [5]) was 4 µg/mL (≈ 16.6 µM), the MIC (Staphylococcus aureus [6]) was 1 µg/mL (≈ 4.16 µM) and the MIC (Micrococcus luteus [7]) was 1 µg/mL (≈ 4.16 µM). The MIC (Klebsiella pneumoniae) was 8 µg/mL (≈ 33.3 µM), the MIC (Staphylococcus aureus [8]; Smith) was 4 µg/mL (≈ 16.6 µM) and the MIC (Staphylococcus aureus [8]; TMS 33) was 8 µg/mL (≈ 33.3 µM). The MIC (Staphylococcus aureus [8]; TMS 64) was 8 µg/mL (≈ 33.3 µM), the MIC (Staphylococcus aureus [8]; TMS 417) was 4 µg/mL (≈ 16.6 µM) and the MIC (Bacillus subtilis) was 2 µg/mL (≈ 8.32 µM).

With CCCC1=C2OC=C(C)c3ccc(C)c(c32)C(=O)C1=O the MIC50 (Staphylococcus aureus [1]) was 4 µg/mL (≈ 14.9 µM) and the MIC90 (Staphylococcus aureus [1]) was 8 µg/mL (≈ 29.8 µM).

CCC1=C2OC=C(C)c3ccc(C)c(c32)C(=O)C1=O was tested, and the MIC50 (Staphylococcus aureus [1]) was 16 µg/mL (≈ 62.9 µM) and the MIC90 (Staphylococcus aureus [1]) was greater than 32 µg/mL.

Molecule CC1=COC2=C(C)C(=O)C(=O)c3c(C(C)C)ccc1c32 has an MIC50 (Staphylococcus aureus [1]) of 4 µg/mL (≈ 14.9 µM) and an MIC90 (Staphylococcus aureus [1]) of 16 µg/mL (≈ 59.6 µM).

For CC1=COC2=CC(=O)C(=O)c3c(C)ccc1c32, the MIC50 (Staphylococcus aureus [1]) was 8 µg/mL (≈ 35.4 µM) and the MIC90 (Staphylococcus aureus [1]) was 16 µg/mL (≈ 70.7 µM).

For CCCCCc1ccc2c3c1C(=O)C(=O)C(C)=C3OC=C2C, the MIC50 (Staphylococcus aureus [1]) was 4 µg/mL (≈ 13.5 µM) and the MIC90 (Staphylococcus aureus [1]) was 8 µg/mL (≈ 27 µM).

Molecule CN[C@H](CC(C)C)C(=O)N[C@H]1C(=O)N[C@@H](CC(N)=O)C(=O)N[C@H]2C(=O)N[C@H]3C(=O)N[C@H](C(=O)N[C@H](C(=O)O)c4cc(O)cc(O)c4-c4cc3ccc4O)[C@H](O)c3ccc(c(Cl)c3)Oc3cc2cc(c3O[C@@H]2O[C@H](CO)[C@@H](O)[C@H](O)[C@H]2O[C@H]2C[C@](C)(N)[C@H](O)[C@H](C)O2)Oc2ccc(cc2Cl)[C@H]1O [VANCOMYCIN] has an MIC50 (Staphylococcus aureus [1]) of 2 µg/mL (≈ 1.38 µM), an MIC90 (Staphylococcus aureus [1]) of 2 µg/mL (≈ 1.38 µM) and an MIC (Micrococcus luteus [2]) of 4 µg/mL (≈ 2.76 µM). For the same molecule, the MIC (Bacillus cereus) was 4 µg/mL (≈ 2.76 µM), the MIC [4] was 8 µg/mL (≈ 5.52 µM) and the MIC (Staphylococcus aureus [6]) was 8 µg/mL (≈ 5.52 µM). It also gave an MIC (Micrococcus luteus [7]) of 8 µg/mL (≈ 5.52 µM), an MIC (Klebsiella pneumoniae) greater than 32 µg/mL and an MIC (Bacillus subtilis) of 0.5 µg/mL (≈ 0.345 µM).

Molecule CCCCCCc1ccc2c3c1C(=O)C(=O)C(C)=C3OC=C2C has an MIC50 (Staphylococcus aureus [1]) of 8 µg/mL (≈ 25.8 µM) and an MIC90 (Staphylococcus aureus [1]) of 16 µg/mL (≈ 51.5 µM).

CC1=COC2=C(C)C(=O)C(=O)c3cccc1c32 was tested, and the MIC50 (Staphylococcus aureus [1]) was 8 µg/mL (≈ 35.4 µM) and the MIC90 (Staphylococcus aureus [1]) was 8 µg/mL (≈ 35.4 µM).

CC1=COC2=CC(=O)C(=O)c3cccc1c32 gave an MIC50 (Staphylococcus aureus [1]) greater than 32 µg/mL and an MIC90 (Staphylococcus aureus [1]) greater than 32 µg/mL.

Molecule COc1ccc2c3c1C(=O)C(=O)C(C)=C3OC=C2C has an MIC50 (Staphylococcus aureus [1]) of 8 µg/mL (≈ 31.2 µM) and an MIC90 (Staphylococcus aureus [1]) of 8 µg/mL (≈ 31.2 µM).

CC1=COC2=C(C)C(=O)C(=O)c3c(CCC(C)C)ccc1c32 showed an MIC50 (Staphylococcus aureus [1]) of 8 µg/mL (≈ 27 µM) and an MIC90 (Staphylococcus aureus [1]) of 16 µg/mL (≈ 54 µM).

With CCCc1ccc2c3c1C(=O)C(=O)C(C)=C3OC=C2C the MIC50 (Staphylococcus aureus [1]) was 1 µg/mL (≈ 3.73 µM) and the MIC90 (Staphylococcus aureus [1]) was 4 µg/mL (≈ 14.9 µM).

COC(=O)C1=C2OC=C(C)c3ccc(C)c(c32)C(=O)C1=O gave an MIC50 (Staphylococcus aureus [1]) of 16 µg/mL (≈ 56.3 µM) and an MIC90 (Staphylococcus aureus [1]) of 32 µg/mL (≈ 113 µM).

CCc1ccc2c3c1C(=O)C(=O)C(C)=C3OC=C2C was tested, and the MIC50 (Staphylococcus aureus [1]) was 8 µg/mL (≈ 31.5 µM) and the MIC90 (Staphylococcus aureus [1]) was 16 µg/mL (≈ 62.9 µM).

For CC1=COC2=C(CBr)C(=O)C(=O)c3c(C)ccc1c32, the MIC50 (Staphylococcus aureus [1]) was 16 µg/mL (≈ 50.1 µM) and the MIC90 (Staphylococcus aureus [1]) was 16 µg/mL (≈ 50.1 µM).

In the case of CC1=COC2=C(Br)C(=O)C(=O)c3c(C)ccc1c32, the MIC50 (Staphylococcus aureus [1]) is reported as 8 µg/mL (≈ 26.2 µM) and the MIC90 (Staphylococcus aureus [1]) is reported as 16 µg/mL (≈ 52.4 µM).

For CCCCc1ccc2c3c1C(=O)C(=O)C(C)=C3OC=C2C, the MIC50 (Staphylococcus aureus [1]) was 0.5 µg/mL (≈ 1.77 µM), the MIC90 (Staphylococcus aureus [1]) was 0.5 µg/mL (≈ 1.77 µM) and the MIC (Micrococcus luteus [2]) was 0.25 µg/mL (≈ 0.885 µM). For the same molecule, the MIC (Staphylococcus aureus [3]) was 0.25 µg/mL (≈ 0.885 µM), the MIC (Bacillus cereus) was 1 µg/mL (≈ 3.54 µM) and the MIC [4] was 0.25 µg/mL (≈ 0.885 µM). For the same molecule, the MIC (Staphylococcus aureus [5]) was 0.25 µg/mL (≈ 0.885 µM), the MIC (Staphylococcus aureus [6]) was 0.25 µg/mL (≈ 0.885 µM) and the MIC (Micrococcus luteus [7]) was 0.25 µg/mL (≈ 0.885 µM). It also gave an MIC (Klebsiella pneumoniae) of 2 µg/mL (≈ 7.08 µM), an MIC (Staphylococcus aureus [8]; Smith) of 0.25 µg/mL (≈ 0.885 µM) and an MIC (Staphylococcus aureus [8]; TMS 33) of 0.5 µg/mL (≈ 1.77 µM). The MIC (Staphylococcus aureus [8]; TMS 64) was 0.25 µg/mL (≈ 0.885 µM), the MIC (Staphylococcus aureus [8]; TMS 417) was 0.25 µg/mL (≈ 0.885 µM) and the MIC (Bacillus subtilis) was 0.5 µg/mL (≈ 1.77 µM).
